The text below walks through data of article PMC4603714 (Drug Design, Development and Therapy, 2015).

pIC50: −log10 of the molar value.

Test [1] relates to HDAC (HeLa cell nuclear extract). In words: In vitro HDAC inhibition fluorescence assay. To be noted: read-out: HeLa cell nuclear extract IC50, substrate Boc-Lys(acetyl)-AMC, mean of three experiments. The class given is biochemical, human. In a few lines: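 HeLa nuclear extract preincubated with test compound at several concentrations, 10 min at 37°C. Boc-Lys(acetyl)-AMC then added and incubated 30 min at 37°C. Reaction stopped with developer containing trypsin and trichostatin A. Fluorescence read 20 min later (ex 390/em 460 nm). Inhibition calculated relative to control wells. IC50 obtained by regression of concentration against inhibition ratio.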

In test [2] the test system is U937 cells. The test can be described thus: In vitro antiproliferative assay. The class given is cell-based. The note with it: Homo sapiens, U-937, 48 h, read-out: U937 IC50. In a few lines: (§1)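 Cells kept in RPMI-1640 with 10% FBS at 37°C, 5% CO2. Passaged into plates the day before dosing and grown at least 4 h before test compound was added. Exposure was 48 h, then 0.5% MTT for 4 h. Formazan was dissolved in DMSO for 15 min and absorbance read at 570 nm. Inhibition was taken relative to control wells, and IC50 was obtained by regression of concentration versus inhibition ratio.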

For test [3], the system named is U266 cells. The test can be described thus: In vitro antiproliferative assay. The class given is cell-based. The note with it: Homo sapiens, U-266, 48 h, read-out: U266 IC50. An outline of the steps: as §1
The subject of test [4] is HeLa cells. The test can be described thus: In vitro antiproliferative assay. The class given is cell-based. The note with it: Homo sapiens, 48 h, read-out: HeLa IC50. An outline of the steps: as §1
Test [5] has as its system HCT116 cells. In words: In vitro antiproliferative assay. The class given is cell-based. The note with it: Homo sapiens, HCT-116, 48 h, read-out: HCT116 IC50. In a few lines:
as §1

The subject of test [6] is KG-1 cells. The test can be described thus: In vitro antiproliferative assay. The note with it: Homo sapiens, KG-1, 48 h, read-out: KG-1 IC50. In kind it is cell-based. In a few lines:
as §1

Test [7] relates to H7402 cells. In words: In vitro antiproliferative assay. To be noted: Homo sapiens, H7402, 48 h, read-out: H7402 IC50. In kind it is cell-based. In a few lines: as §1

In general, pIC50 refers to the IC50 on a negative log10 scale, so that one unit is a factor of ten.

For the compound `COc1cccc(NC(=O)N[C@H](C(=O)Nc2ccc(C(=O)NO)cc2)c2ccccc2)c1` [Compound 7a, (S)-N-Hydroxy-4-(2-(3-(3-methoxyphenyl)ureido)-2-phenylacetamido)benzamide], the negative logarithm of the IC50 (pIC50) is 7.88 in test [1] and 5.21 in test [2].
As for `O=C(Nc1cccc(Cl)c1)N[C@H](C(=O)Nc1ccc(C(=O)NO)cc1)c1ccccc1` [Compound 7b, (S)-4-(2-(3-(3-Chlorophenyl)ureido)-2-phenylacetamido)-N-hydroxybenzamide], the pIC50 was 7.90 in test [1] and 5.54 in test [2].
For `O=C(Nc1ccccc1Cl)N[C@H](C(=O)Nc1ccc(C(=O)NO)cc1)c1ccccc1` [Compound 7c, (S)-4-(2-(3-(2-Chlorophenyl)ureido)-2-phenylacetamido)-N-hydroxybenzamide] the same measures were 8.64 and 5.36.
In the case of `O=C(Nc1ccccc1F)N[C@H](C(=O)Nc1ccc(C(=O)NO)cc1)c1ccccc1` [Compound 7d, (S)-4-(2-(3-(2-Fluorophenyl)ureido)-2-phenylacetamido)-N-hydroxybenzamide], the pIC50 in test [1] was 7.12.
For `O=C(Nc1ccccc1Br)N[C@H](C(=O)Nc1ccc(C(=O)NO)cc1)c1ccccc1` [Compound 7e, (S)-4-(2-(3-(2-Bromophenyl)ureido)-2-phenylacetamido)-N-hydroxybenzamide], the pIC50 in test [1] is 8.39; in test [2] it was 5.70.
Consider `Cc1ccccc1NC(=O)N[C@H](C(=O)Nc1ccc(C(=O)NO)cc1)c1ccccc1` [Compound 7f, (S)-N-Hydroxy-4-(2-phenyl-2-(3-(o-tolyl)ureido)acetamido)benzamide], for which the pIC50 in test [1] was 8.20.
For `Cc1ccc(NC(=O)N[C@H](C(=O)Nc2ccc(C(=O)NO)cc2)c2ccccc2)cc1` [Compound 7g, (S)-N-Hydroxy-4-(2-phenyl-2-(3-(p-tolyl)ureido)acetamido)benzamide], the figures for the pIC50 in test [1] and in test [2] were 8.57 and 5.51, respectively.
Consider `O=C(Nc1ccc(Cl)cc1Cl)N[C@H](C(=O)Nc1ccc(C(=O)NO)cc1)c1ccccc1` [Compound 7h, (S)-4-(2-(3-(2,4-Dichlorophenyl)ureido)-2-phenylacetamido)-N-hydroxybenzamide], for which the values for the pIC50 in test [1] and in test [2] were 8.92 and 5.29, respectively.
Regarding `Cc1cc(C)cc(NC(=O)N[C@H](C(=O)Nc2ccc(C(=O)NO)cc2)c2ccccc2)c1` [Compound 7i, (S)-4-(2-(3-(3,5-Dimethylphenyl)ureido)-2-phenylacetamido)-N-hydroxybenzamide], the pIC50 was 7.82 in test [1] and 5.24 in test [2].
For the compound `CCc1cccc(CC)c1NC(=O)N[C@H](C(=O)Nc1ccc(C(=O)NO)cc1)c1ccccc1` [Compound 7j, (S)-4-(2-(3-(2,6-Diethylphenyl)ureido)-2-phenylacetamido)-N-hydroxybenzamide], the pIC50 in test [1] is 6.75.
Still for that read-out and setting: then `O=C(Nc1cccc2ccccc12)N[C@H](C(=O)Nc1ccc(C(=O)NO)cc1)c1ccccc1` [Compound 7k, (S)-N-Hydroxy-4-(2-(3-(naphthalen-1-yl)ureido)-2-phenylacetamido)benzamide], with 6.90.
For the compound `O=C(NO)c1ccc(NC(=O)[C@@H](NC(=O)c2ccc3ncccc3c2)c2ccccc2)cc1` [Compound 8a, (S)-N-(2-((4-(Hydroxycarbamoyl)phenyl)amino)-2-oxo-1-phenylethyl)quinoline-6-carboxamide], the negative logarithm of the IC50 (pIC50) in test [1] is 6.77; in test [2], 4.98.
For `O=C(NO)c1ccc(NC(=O)[C@@H](NC(=O)c2ccc3nccnc3c2)c2ccccc2)cc1` [Compound 8b, (S)-N-(2-((4-(Hydroxycarbamoyl)phenyl)amino)-2-oxo-1-phenylethyl)quinoxaline-6-carboxamide] the same measures were 6.79 and 4.98.
For `O=C(NO)c1ccc(NC(=O)[C@@H](NC(=O)c2ccc3cc[nH]c3c2)c2ccccc2)cc1` [Compound 8c, (S)-N-(2-((4-(Hydroxycarbamoyl)phenyl)amino)-2-oxo-1-phenylethyl)-1H-indole-6-carboxamide], the pIC50 was 6.97 in test [1] and 5.01 in test [2].
Consider `O=C(NO)c1ccc(NC(=O)[C@@H](NC(=O)c2cc3ccccc3[nH]2)c2ccccc2)cc1` [Compound 8d, (S)-N-(2-((4-(Hydroxycarbamoyl)phenyl)amino)-2-oxo-1-phenylethyl)-1H-indole-2-carboxamide], for which the figures for the pIC50 in test [1] and in test [2] were 7.28 and 5.05, respectively.
As for `O=C(NO)c1ccc(NC(=O)[C@@H](NC(=O)c2cnccn2)c2ccccc2)cc1` [Compound 8e, (S)-N-(2-((4-(Hydroxycarbamoyl)phenyl)amino)-2-oxo-1-phenylethyl)pyrazine-2-carboxamide], the pIC50 in test [1] is 6.45.
Turning to `COc1ccccc1CN[C@H](C(=O)Nc1ccc(C(=O)NO)cc1)c1ccccc1` [Compound 9a, (S)-N-Hydroxy-4-(2-((2-methoxybenzyl)amino)-2-phenylacetamido)benzamide], the pIC50 in test [3] was 5.82; in test [1] it was 6.98; in test [4], 5.10; in test [5], 5.85; in test [6] it was 5.96; in test [2], 6.12. Also, the negative-log IC50 (pIC50) in test [7] is 5.39.
Consider `O=C(NO)c1ccc(NC(=O)[C@@H](NCc2ccccc2Cl)c2ccccc2)cc1` [Compound 9b, (S)-4-(2-((2-Chlorobenzyl)amino)-2-phenylacetamido)-N-hydroxybenzamide], for which the pIC50 is 5.62 in test [3]; 7.25 in test [1]; 5.22 in test [4]; 5.26 in test [5]; 5.47 in test [6]; 5.96 in test [2]. Moreover, the pIC50 in test [7] was 5.38.
Regarding `O=C(NO)c1ccc(NC(=O)[C@@H](NCc2ccccc2Br)c2ccccc2)cc1` [Compound 9c, (S)-4-(2-((2-Bromobenzyl)amino)-2-phenylacetamido)-N-hydroxybenzamide], the pIC50 in test [3] is 5.68; in test [1], 7.89; in test [4], 4.82; in test [5], 5.64; in test [6], 5.82; in test [2], 6.08. Moreover, the negative logarithm of the IC50 (pIC50) in test [7] was 5.15.
For `O=C(/C=C/c1ccc(NC(=O)[C@@H](NC(=O)Nc2ccccc2Cl)c2ccccc2)cc1)NO` [Compound 16a, (S, E)-3-(4-(2-(3-(2-Chlorophenyl)ureido)-2-phenylacetamido)phenyl)-N-hydroxyacrylamide], in test [1], the pIC50 is 6.89.
The same measure, in the same setting: then `O=C(/C=C/c1ccc(NC(=O)[C@@H](NC(=O)Nc2ccccc2F)c2ccccc2)cc1)NO` [Compound 16b, (S, E)-3-(4-(2-(3-(2-Fluorophenyl)ureido)-2-phenylacetamido)phenyl)-N-hydroxyacrylamide], with 6.67; and `O=C(/C=C/c1ccc(NC(=O)[C@@H](NC(=O)Nc2ccccc2Br)c2ccccc2)cc1)NO` [Compound 16c, (S, E)-3-(4-(2-(3-(2-Bromophenyl)ureido)-2-phenylacetamido)phenyl)-N-hydroxyacrylamide], with 7.04; and `Cc1ccccc1NC(=O)N[C@H](C(=O)Nc1ccc(/C=C/C(=O)NO)cc1)c1ccccc1` [Compound 16d, (S, E)-N-Hydroxy-3-(4-(2-phenyl-2-(3-(o-tolyl)ureido)acetamido)phenyl)acrylamide], with 6.09.
